The target in assay [1] is T1, P2Y purinoceptor 12 (Homo sapiens, UniProt Q9H244). The assay can be described thus: Competitive antagonist activity at human P2Y12 receptor expressed in CHO cells assessed as forskolin/ 2-methylthio-ADP-induced cAMP production preincubated for 10 mins followed 2-methylthio-ADP addition measured after 3.5 hrs by luciferase reporter gene assay. The note with it: read-out: pA2 (converted). In kind it is functional, cell-based. For orientation: cAMP levels reflect the balance of adenylyl cyclase and phosphodiesterase activity.
T1 sequence (Q9H244 whole entry): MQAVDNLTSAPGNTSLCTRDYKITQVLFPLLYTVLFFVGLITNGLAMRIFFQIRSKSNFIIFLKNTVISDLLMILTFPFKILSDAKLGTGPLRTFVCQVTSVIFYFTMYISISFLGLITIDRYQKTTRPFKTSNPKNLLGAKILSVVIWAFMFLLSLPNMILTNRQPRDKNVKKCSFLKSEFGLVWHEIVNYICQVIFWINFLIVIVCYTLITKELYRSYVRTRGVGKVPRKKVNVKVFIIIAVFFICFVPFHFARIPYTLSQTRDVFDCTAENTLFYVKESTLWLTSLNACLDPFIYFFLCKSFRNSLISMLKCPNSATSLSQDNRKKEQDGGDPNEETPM

Assay [2] has as its target T2, P2Y purinoceptor 4 (Homo sapiens, UniProt P51582). The assay can be described thus: Antagonist activity at human P2Y4 receptor transfected in human 1321N1 cells assessed as inhibition of UTP-activated intracellular calcium mobilization at 100 uM preincubated for 30 mins followed by UTP addition by fluo-4-dye based fluorescence assay. In kind it is functional, cell-based.

For assay [3], the target named is T2, P2Y purinoceptor 4. The assay can be described thus: Antagonist activity at human P2Y4 receptor transfected in human 1321N1 cells assessed as inhibition of UTP-activated intracellular calcium mobilization preincubated for 30 mins followed by UTP addition by fluo-4-dye based fluorescence assay. It is filed as functional, cell-based. Put shortly: (§1)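 1321N1 astrocytoma cells stably expressing the human P2Y subtype, grown in DMEM with 10 % FCS and 200 μg/mL G418 at 37 °C. Plated 50,000 cells/well about 24 h before testing. Cells loaded with fluo-4 AM for 1 h, then placed in HBSS and preincubated 30 min with compound. Agonist was injected at about EC80: ADP 500 nM (P2Y1), UTP 500 nM (P2Y2, P2Y4), UDP 750 nM (P2Y6). Fluorescence read at ex 488/em 525 nm. At least three independent experiments in duplicate. IC50 obtained by nonlinear regression.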
On the technique in general: Calcium flux is commonly read through the fluorescence of an indicator in the cells.

The target in assay [4] is T1, P2Y purinoceptor 12. The assay can be described thus: Antagonist activity at human P2Y12 receptor expressed in CHO cells assessed as inhibition of 2-MeSADP-induced beta-arrestin translocation preincubated for 30 mins followed by 2-MeSADP addition measured after 90 mins by luminescence-based topcount method. It is filed as cell-based.
A further assay addresses P2Y purinoceptor 2 (Homo sapiens, UniProt P41231). The assay can be described thus: Antagonist activity at human P2Y2 receptor transfected in human 1321N1 cells assessed as inhibition of UTP-activated intracellular calcium mobilization preincubated for 30 mins followed by UTP addition by fluo-4-dye based fluorescence assay. In kind it is functional, cell-based. The method, boiled down:
as §1

Assay [5] has as its target T3, P2Y purinoceptor 6 (Homo sapiens, UniProt Q15077). The assay can be described thus: Antagonist activity at human P2Y6 receptor transfected in human 1321N1 cells assessed as inhibition of UDP-activated intracellular calcium mobilization preincubated for 30 mins followed by UDP addition by fluo-4-dye based fluorescence assay. In kind it is functional, cell-based. The method, boiled down: as §1

The target of assay [6] is T4, P2Y purinoceptor 1 (Homo sapiens, UniProt P47900). The assay can be described thus: Antagonist activity at human P2Y1 receptor transfected in human 1321N1 cells assessed as inhibition of ADP-activated intracellular calcium mobilization preincubated for 30 mins followed by ADP addition by fluo-4-dye based fluorescence assay. It is filed as functional, cell-based. The method, boiled down:
as §1

Assay [7] concerns the target T2, P2Y purinoceptor 4. The assay can be described thus: Non-competitive antagonist activity at human P2Y4 receptor transfected in human 1321N1 cells assessed as inhibition of UTP-activated intracellular calcium mobilization at 15 uM preincubated for 30 mins followed by UTP addition by fluo-4-dye based fluorescence assay. In kind it is functional, cell-based. Put shortly:
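Fluo-4-loaded 1321N1 cells stably expressing human P2Y4 were preincubated 30 min with fixed antagonist concentrations up to 15 μM in HBSS. Full UTP concentration-response curves were then recorded by injecting UTP and reading fluorescence immediately (ex 488/em 525 nm). The mode of antagonism was judged from depression of the maximum versus rightward shift. EC50 values were compared by unpaired t-test.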

Assay [8] addresses T4, P2Y purinoceptor 1. The assay can be described thus: Antagonist activity at human P2Y1 receptor transfected in human 1321N1 cells assessed as inhibition of ADP-activated intracellular calcium mobilization at 50 uM preincubated for 30 mins followed by ADP addition by fluo-4-dye based fluorescence assay. It is filed as functional, cell-based.
Assay [9] has as its target T3, P2Y purinoceptor 6. The assay can be described thus: Antagonist activity at human P2Y6 receptor transfected in human 1321N1 cells assessed as inhibition of UDP-activated intracellular calcium mobilization at 50 uM preincubated for 30 mins followed by UDP addition by fluo-4-dye based fluorescence assay. It is filed as functional, cell-based.

Active and inactive are the calls of the source. No cut-off for these calls is given here.

T3 sequence (Q15077 whole entry): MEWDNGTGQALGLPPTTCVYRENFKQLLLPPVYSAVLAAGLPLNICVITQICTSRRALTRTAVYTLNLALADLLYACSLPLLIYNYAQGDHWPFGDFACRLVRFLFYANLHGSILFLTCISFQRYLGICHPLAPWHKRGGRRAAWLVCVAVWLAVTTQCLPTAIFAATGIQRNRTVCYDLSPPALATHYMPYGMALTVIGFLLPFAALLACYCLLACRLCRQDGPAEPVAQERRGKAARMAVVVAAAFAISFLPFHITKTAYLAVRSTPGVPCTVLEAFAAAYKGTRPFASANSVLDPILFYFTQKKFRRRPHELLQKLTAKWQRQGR
T4 sequence (P47900 whole entry): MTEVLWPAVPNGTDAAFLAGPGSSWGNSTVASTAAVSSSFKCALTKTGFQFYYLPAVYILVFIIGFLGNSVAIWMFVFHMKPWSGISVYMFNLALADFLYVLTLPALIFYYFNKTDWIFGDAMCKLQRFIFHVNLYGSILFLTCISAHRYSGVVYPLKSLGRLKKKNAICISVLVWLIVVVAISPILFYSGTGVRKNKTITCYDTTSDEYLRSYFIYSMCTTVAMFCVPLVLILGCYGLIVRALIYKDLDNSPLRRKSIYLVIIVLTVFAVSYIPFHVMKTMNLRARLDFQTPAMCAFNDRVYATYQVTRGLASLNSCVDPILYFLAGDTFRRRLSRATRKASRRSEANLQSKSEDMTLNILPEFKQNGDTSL
T2 sequence (P51582 whole entry): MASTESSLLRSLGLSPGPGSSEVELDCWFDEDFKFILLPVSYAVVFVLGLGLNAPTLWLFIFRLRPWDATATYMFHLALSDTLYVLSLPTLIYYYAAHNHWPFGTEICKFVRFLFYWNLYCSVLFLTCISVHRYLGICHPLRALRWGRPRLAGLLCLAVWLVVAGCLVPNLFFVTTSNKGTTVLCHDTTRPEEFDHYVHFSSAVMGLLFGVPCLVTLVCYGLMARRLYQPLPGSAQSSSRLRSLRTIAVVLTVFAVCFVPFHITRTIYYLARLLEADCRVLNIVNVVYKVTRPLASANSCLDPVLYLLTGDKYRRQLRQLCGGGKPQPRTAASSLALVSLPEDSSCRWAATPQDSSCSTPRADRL
P2Y purinoceptor 2, sequence (P41231 whole entry): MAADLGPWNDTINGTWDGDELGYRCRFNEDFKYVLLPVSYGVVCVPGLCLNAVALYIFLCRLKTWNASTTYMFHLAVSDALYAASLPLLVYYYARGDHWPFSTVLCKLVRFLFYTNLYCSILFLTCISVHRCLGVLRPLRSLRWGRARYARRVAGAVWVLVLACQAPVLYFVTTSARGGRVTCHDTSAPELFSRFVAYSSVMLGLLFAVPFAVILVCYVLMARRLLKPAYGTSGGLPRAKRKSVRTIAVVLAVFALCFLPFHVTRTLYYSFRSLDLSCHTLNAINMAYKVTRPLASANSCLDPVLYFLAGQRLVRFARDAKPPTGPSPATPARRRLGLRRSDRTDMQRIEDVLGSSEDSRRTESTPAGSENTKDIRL

On to `Nc1c(S(=O)(=O)O)cc(Nc2ccc(Nc3ccccc3)c(S(=O)(=O)O)c2)c2c1C(=O)c1ccccc1C2=O`, for which the Kb on P2Y purinoceptor 12 [1] is 0.000158 µM.

The term inhibition denotes the share of the control response that was lost under treatment. Broadly, the IC50 is the concentration needed to halve the response being measured. With `Nc1c(S(=O)(=O)O)cc(Nc2cc(F)ccc2C(=O)O)c2c1C(=O)c1ccccc1C2=O`, the inhibition at P2Y purinoceptor 4 [2] came to 33%. Besides, the IC50 on P2Y purinoceptor 4 [3] is above 100 µM.

For `Cc1ccc(Sc2ccc(Nc3cc(S(=O)(=O)O)c(N)c4c3C(=O)c3ccccc3C4=O)cc2)c(C)c1`, the IC50 was 2.41 µM on P2Y purinoceptor 12 [4]; 0.233 µM on P2Y purinoceptor 4 [3]; 8.54 µM at P2Y purinoceptor 2; 12.5 µM on P2Y purinoceptor 6 [5]; 5.48 µM on P2Y purinoceptor 1 [6]. For the same molecule, at P2Y purinoceptor 4 [7], the inhibition result is “Active”.

Turning to `Nc1c(S(=O)(=O)O)cc(Nc2ccc(SCc3cccnc3)cc2)c2c1C(=O)c1ccccc1C2=O`, the IC50 is 3.59 µM on P2Y purinoceptor 12 [4]; 0.409 µM on P2Y purinoceptor 4 [3]; 13.1 µM on P2Y purinoceptor 2; above 100 µM at P2Y purinoceptor 6 [5]; 25 µM at P2Y purinoceptor 1 [6]. Also, the inhibition on P2Y purinoceptor 1 [8] was determined as 61%; on P2Y purinoceptor 6 [9], 12%.

Regarding `Nc1c(S(=O)(=O)O)cc(Nc2ccc(Cl)cc2C(=O)O)c2c1C(=O)c1ccccc1C2=O`, on P2Y purinoceptor 4 [2], the inhibition is 31%. Besides, the IC50 at P2Y purinoceptor 4 [3] was above 100 µM.

The record behind these values is ChEMBL document CHEMBL4007497, “Development of Potent and Selective Antagonists for the UTP-Activated P2Y4 Receptor” (J Med Chem, 2017).
